Data on 4 molecules can be found in ChEMBL document CHEMBL1687926, “14-Aminocamptothecins: their synthesis, preclinical activity, and potential use for cancer treatment” (J Med Chem, 2011).

Data set [1] has as its system NCI-H460. Briefly: Cytotoxicity against human H460 cells after 72 hrs by alamar blue assay. It counts as functional, cell-based. Put shortly: (§1)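 Cells seeded at 4 × 10³ per well and grown 24 h. Compounds dissolved in DMSO and diluted in medium to final concentrations, then incubated 72 h at 37 °C, 5% CO₂. Viable cells read by AlamarBlue; IC₅₀ taken as the concentration giving 50% growth inhibition.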
On the technique in general: Alamar Blue is a resazurin reagent that responds to reducing activity.

The subject of the next data set is H69AR. The experiment in a line: Cytotoxicity against human H69AR cells overexpressing MRP1 after 72 hrs by alamar blue assay.
The nature of data set [2]: Half life in CD-1 mouse brain at 50 mg/kg, ip by LC/MS/MS analysis. The class given is ADME, organism-based. Also noted: dose 50 mg/kg, route intraperitoneal. Summed up: (§2)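 CD-1 mice (~25 g) given 50 mg/kg ip in 5% DMSO/5% Tween 80 in water; three mice per time point, sampled up to 480 min. Blood taken by cardiac puncture into EDTA, then whole brain excised and homogenized in water. Proteins precipitated with ice-cold acetonitrile containing propranolol internal standard; supernatant analysed by HPLC/MS/MS.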

The next data set deals with SK-MEL-2. Briefly: Cytotoxicity against human SK-MEL-2 cells after 72 hrs by alamar blue assay. The class given is functional, cell-based. The conditions noted are these: SK-MEL-2, 72 h. Put shortly: as §1
The nature of data set [3]: Resistance ratio of IC50 for human H69AR cells overexpressing MRP1 after 72 hrs s to IC50 for human H69 cells after 72 hrs.
Data set [4] in a line: Ratio of IC50 for mouse bone marrow cell to IC50 for human bone marrow cell. The class given is cell-based. As to conditions: bone marrow cells. Summed up:
(§3)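 CFU-GM colony assay in triplicate at 2 × 10⁴ cells per culture, using thawed normal human bone marrow or fresh mouse femoral marrow. Colonies were scored after 16-18 days. The IC50 or IC90 from each species gave the mouse/human ratio.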

The nature of data set [5]: Cmax in CD-1 mouse brain at 50 mg/kg, ip by LC/MS/MS analysis. It counts as ADME, organism-based. Also noted: dose 50 mg/kg, route intraperitoneal. Summed up: as §2
Data set [6] in a line: Resistance ratio of IC50 for human MES-SA/Dx5 cells overexpressing MDR1 after 72 hrs to IC50 for human MESSA cells after 72 hrs. It counts as functional. Put shortly: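 Cytotoxicity compared in MDR1-overexpressing lines and their parental wild-type lines. 72 h exposure at 37 °C, viability by AlamarBlue, IC₅₀ at 50% growth inhibition. Resistance ratio = IC₅₀ in overexpressing line / IC₅₀ in parental line.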

For a further data set, the system named is Mus musculus. Briefly: Toxicity in nu/nu mouse assessed as body weight loss at 30 mg/kg, po QD for 5 days followed by 2 days without treatment for 2 weeks. The class given is organism-based. Also noted: dose 30 mg/kg, route oral. The conditions noted are these: in vivo. Summed up: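 Female nude (nu/nu) mice (males for prostate model) bearing sc xenografts, dosing started at 100-150 mm³, 10/group. Oral gavage in 5% DMSO/5% Tween 80/1% CMC in water, QD 5 days on/2 off per cycle, 2 or 4 cycles. Body weight recorded twice weekly; maximum loss reported.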

The next data set deals with Malme-3M. Briefly: Cytotoxicity against human MALME-3M cells after 72 hrs by alamar blue assay. The class given is functional, cell-based. Summed up:
as §1

Data set [7] is described as follows: Cytotoxicity against human MESSA cells after 72 hrs by alamar blue assay. It counts as functional, cell-based. As to conditions: MES-SA. Put shortly:
as §1

Data set [8] concerns NCI-H460. Briefly: Antitumor activity against human H460 cells xenografted in nu/nu mouse assessed as tumor growth delay at 30 mg/kg, po QD for 5 days followed by 2days without treatment for 2 weeks. The class given is functional. Summed up: (§4)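 Female nude (nu/nu) mice (males for prostate model) implanted sc in the flank with tumor cells (1 × 10⁶ for H460). Dosing began at 100-150 mm³, 10 mice/group. Oral gavage in 5% DMSO/5% Tween 80/1% CMC in water, 5 days on/2 off per cycle, 2 or 4 cycles. Volume = length×width²/2, measured twice weekly. TGI = (1 − ΔT/ΔC)×100; TGD = extra days to reach 500 mm³ versus control.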
For orientation: In xenograft studies the graft and the host belong to different species.

Data set [9] is described as follows: Tmax in CD-1 mouse brain at 50 mg/kg, ip by LC/MS/MS analysis. Also noted: dose 50 mg/kg, route intraperitoneal. It counts as ADME, organism-based. Summed up: as §2
Data set [10] is described as follows: Cmax in CD-1 mouse plasma at 50 mg/kg, ip by LC/MS/MS analysis. It counts as ADME, organism-based. Also noted: dose 50 mg/kg, route intraperitoneal. Put shortly:
as §2

The nature of data set [11]: AUC in CD-1 mouse brain at 50 mg/kg, ip by LC/MS/MS analysis. It counts as ADME, organism-based. On the set-up: dose 50 mg/kg, route intraperitoneal. Summed up: as §2
For data set [12], the system named is NCI-H460. The experiment in a line: Cytotoxicity against human H460 cells after 72 hrs by alamar blue assay in presence of 40 mg/ml HSA. It counts as functional, cell-based. The conditions noted are these: NCI-H460, 72 h. Summed up:
(§5)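 H460 cells seeded at 4 × 10³ per well and grown 24 h. Compounds then cocultured with cells for 72 h at 37 °C, with or without 40 mg/mL human serum albumin. Viability read by AlamarBlue; IC₅₀ = 50% growth inhibition. Ratio compares the IC₅₀ with HSA to the IC₅₀ without.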

In data set [13] the test system is NCI-H460. Briefly: Ratio IC50 for human H460 cells after 72 hrs in presence of 40 mg/ml HSA to IC50 for human H460 cells after 72 hrs. It counts as functional. Summed up:
as §5

The next data set deals with HT-29. Briefly: Cytotoxicity against human HT-29 cells after 72 hrs by alamar blue assay. The class given is functional, cell-based. As to conditions: HT-29, 72 h. Summed up: as §1
Data set [14] can be described thus: Ratio of drug level in brain to plasma in CD-1 mouse at 50 mg/kg, ip. It counts as ADME, organism-based. Also noted: dose 50 mg/kg, route intraperitoneal. Put shortly:
as §2

The next data set has as its system IGROV-1. The experiment in a line: Cytotoxicity against human IGROV1 cells after 72 hrs by alamar blue assay. The conditions noted are these: IGROV-1, 72 h. It counts as functional, cell-based. Put shortly:
as §1

Data set [15] can be described thus: Tmax in CD-1 mouse plasma at 50 mg/kg, ip by LC/MS/MS analysis. The class given is ADME, organism-based. Also noted: dose 50 mg/kg, route intraperitoneal. Put shortly: as §2
The subject of another data set is NCI-H69. The experiment in a line: Cytotoxicity against human H69 cells after 72 hrs by alamar blue assay. It counts as functional, cell-based. As to conditions: NCI-H69, 72 h. Put shortly: as §1
Data set [16] has as its system NCI-H460. Briefly: Antitumor activity against human H460 cells xenografted in nu/nu mouse assessed as tumor growth inhibition at 30 mg/kg, po QD for 5 days followed by 2days without treatment for 2 weeks. It counts as functional. On the set-up: scale not given: the % may be the effect or the level left. Put shortly:
as §4

Data set [17] in a line: AUC in CD-1 mouse plasma at 50 mg/kg, ip by LC/MS/MS analysis. Also noted: dose 50 mg/kg, route intraperitoneal. It counts as ADME, organism-based. Summed up:
as §2

The next data set concerns PC-3. Briefly: Cytotoxicity against human PC3 cells after 72 hrs by alamar blue assay. It counts as functional, cell-based. The conditions noted are these: PC-3, 72 h. Summed up: as §1
Data set [18] is described as follows: Cytotoxicity against human bone marrow cell by CFU-GM assay. The class given is cell-based.
In another data set the test system is LNCaP. The experiment in a line: Cytotoxicity against human LNCAP cells after 72 hrs by alamar blue assay. The class given is functional, cell-based. Put shortly:
as §1

The nature of data set [19]: Half life in CD-1 mouse plasma at 50 mg/kg, ip by LC/MS/MS analysis. It counts as ADME, organism-based. Also noted: dose 50 mg/kg, route intraperitoneal. Summed up:
as §2

The subject of a further data set is DU-145. The experiment in a line: Cytotoxicity against human DU145 cells after 72 hrs by alamar blue assay. It counts as functional, cell-based. As to conditions: DU-145, 72 h. Summed up:
as §1

Data set [20] can be described thus: Cytotoxicity against human MES-SA/Dx5 cells overexpressing MDR1 after 72 hrs by alamar blue assay. It counts as functional, cell-based. The conditions noted are these: MES-SA/Dx5, 72 h. Summed up:
as §1

The nature of data set [21]: Ratio of IC90 for mouse bone marrow cell to IC90 for human bone marrow cell. The conditions noted are these: bone marrow cells. It counts as ADME, cell-based. Summed up: as §3
Data set [22] can be described thus: Cytotoxicity against mouse bone marrow cell by CFU-GM assay. It counts as cell-based. Summed up:
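CFU-GM colony assay on normal human bone marrow (thawed) or mouse femoral marrow (freshly extracted). Human colonies scored after 16-18 days. IC₅₀ taken from triplicate assays.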

A further data set has as its system A-375. The experiment in a line: Cytotoxicity against human A375 cells after 72 hrs by alamar blue assay. As to conditions: A-375, 72 h. The class given is functional, cell-based. Summed up:
as §1

`CC[C@@]1(O)C(=O)OCc2c1c([N+](=O)[O-])c1n(c2=O)Cc2cc3ccccc3nc2-1` gave an IC50 with NCI-H460 [1] (Homo sapiens, NCI-H460, 72 h) of 3000 nM.
In the case of `CC[C@@]1(O)C(=O)OCc2c1c(N)c1n(c2=O)Cc2cc3ccccc3nc2-1`, the IC50 in the data set on H69AR is 91 nM; in the data set on SK-MEL-2 it was 170 nM; with NCI-H460 [1] (Homo sapiens, NCI-H460, 72 h), 18 nM; in the data set with NCI-H460 [1] (nci-h460) it was 23 nM; in the data set with Malme-3M it was 780 nM; in [7], 58 nM. Besides, the IC50 with NCI-H460 [12] was 120 nM; in the data set with HT-29, 230 nM; in the data set with IGROV-1, 120 nM; in the data set with NCI-H69 it was 91 nM; in the data set with PC-3 it was 43 nM; in [18] (Homo sapiens, Bone marrow cell), 710 nM. The IC50 with LNCaP amounted to 110 nM; in the data set on DU-145 it was 780 nM; in data set [20] it was 60 nM; in data set [22], 10 nM; in the data set on A-375 it was 22 nM. Moreover, the half-life in [2] was determined as 210 min; in [19], 250 min. Also, the Ratio in data set [3] came out at 1; in data set [6], 1; in the data set with NCI-H460 [13] it was 5. Moreover, the selectivity ratio in data set [4] is 6; in [21], 4. The Cmax in [5] and in [10] was 600 ng/mL each time. Besides, the Activity in the data set with Mus musculus is listed as 4%; with NCI-H460 [16], 79%. Also, the Time with NCI-H460 [8] stood at 15 days. Further, the time to peak (Tmax) in data set [9] and in [15] was 30 min throughout. Moreover, the AUC in [11] is 1670 ng·h/mL; in data set [17], 1500 ng·h/mL. For the same molecule, the Kp in [14] is 101. The molecule further showed an IC90 in [18] (human, bone marrow cells) of 4.8 µM.
Consider `CCc1c2c(nc3ccccc13)-c1c([N+](=O)[O-])c3c(c(=O)n1C2)COC(=O)[C@]3(O)CC`, for which the IC50 in the data set with NCI-H460 [1] (Homo sapiens, NCI-H460, 72 h) came out at 4600 nM.
Turning to `CC[C@@]1(O)C(=O)Nc2c1c(CO)c(=O)n1c2-c2nc3ccccc3cc2C1`, it took 7700 nM to reach half-maximal inhibition with NCI-H460 [1] (Homo sapiens, NCI-H460, 72 h) (IC50).

What is called IC50 is the concentration at which inhibition is half-maximal. By half-life is commonly meant how long it takes for the measured level to halve. In general, Cmax refers to the peak of the concentration-time curve. Broadly, the Tmax is the time at which the peak concentration occurs. A word on the AUC: it is the area under the concentration-time curve, a measure of exposure. As usually defined, the Kp is tissue or fluid exposure divided by exposure in the circulation. The IC90 is the concentration needed for an effect of 90%.
